In ChEMBL document CHEMBL3259780, “3-Substituted-N-(4-hydroxynaphthalen-1-yl)arylsulfonamides as a novel class of selective Mcl-1 inhibitors: structure-based design, synthesis, SAR, and biological evaluation” (J Med Chem, 2014):
Calls of active or inactive are those of the source. No cut-off for these calls is given here.

Assays:
[1] = molecular target: T1, Apoptosis regulator Bcl-2 (Homo sapiens, UniProt P10415); test: Displacement of Flu-BID/FAM-BID from His-tagged BCL2 (1 to 202) (unknown origin) expressed in Escherichia coli BL21(DE3) after 3 hrs by fluorescence polarization assay
T1 sequence (P10415 whole entry): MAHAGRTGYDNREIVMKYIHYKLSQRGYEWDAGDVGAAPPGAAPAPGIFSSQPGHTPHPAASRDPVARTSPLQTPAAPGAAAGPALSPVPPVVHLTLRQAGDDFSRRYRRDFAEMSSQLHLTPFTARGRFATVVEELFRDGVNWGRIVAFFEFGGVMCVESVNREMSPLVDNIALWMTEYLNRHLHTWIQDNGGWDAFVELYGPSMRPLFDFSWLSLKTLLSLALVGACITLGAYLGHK

MV4-11 = test: Cytotoxicity against human MV4-11 cells assessed as intracellular ATP level after 3 days by CellTiterGlo assay; format: functional, cell-based
How it was run: (§1)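 Cells in RPMI 1640 with 10% FBS, plated at 0.5 × 10^6 cells/well and exposed to a range of compound concentrations for 3 days. Viability is read as intracellular ATP by CellTiter-Glo luminescence. Growth is expressed as percent of DMSO-treated cells, and IC50 is obtained by nonlinear regression.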

K562 = test: Cytotoxicity against human K562 cells assessed as intracellular ATP level after 3 days by CellTiterGlo assay; format: functional, cell-based; how it was run: as §1
[2] = molecular target: T2, Induced myeloid leukemia cell differentiation protein Mcl-1 (Homo sapiens, UniProt Q07820); test: Binding affinity to His-tagged MCL1 (171 to 327) (unknown origin) expressed in Escherichia coli BL21(DE3) assessed as inhibition of MCL1-N-terminal biotin-labeled BIM BH3 peptide interaction after 30 mins by surface plasmon resonance analysis
T2 sequence (Q07820 whole entry): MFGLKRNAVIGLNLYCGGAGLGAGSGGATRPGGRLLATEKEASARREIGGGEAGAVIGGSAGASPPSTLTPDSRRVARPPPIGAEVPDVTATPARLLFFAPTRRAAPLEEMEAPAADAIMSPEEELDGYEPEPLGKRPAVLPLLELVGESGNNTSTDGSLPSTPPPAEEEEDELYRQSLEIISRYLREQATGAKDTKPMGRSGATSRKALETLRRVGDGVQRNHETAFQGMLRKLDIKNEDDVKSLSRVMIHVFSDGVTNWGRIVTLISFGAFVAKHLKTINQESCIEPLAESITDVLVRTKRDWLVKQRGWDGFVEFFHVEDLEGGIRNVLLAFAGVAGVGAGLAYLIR

HL-60 [3] = test: Cytotoxicity against human HL60 cells assessed as intracellular ATP level after 3 days by CellTiterGlo assay; format: functional, cell-based; how it was run: as §1
Bcl-2-like protein 1 = Bcl-2-like protein 1 (Homo sapiens, UniProt Q07817); test: Displacement of Flu-BID/FAM-BID from His-tagged BCLX-L (1 to 209) (unknown origin) expressed in Escherichia coli BL21(DE3) after 3 hrs by fluorescence polarization assay
Chain of Bcl-2-like protein 1 (Q07817 whole entry): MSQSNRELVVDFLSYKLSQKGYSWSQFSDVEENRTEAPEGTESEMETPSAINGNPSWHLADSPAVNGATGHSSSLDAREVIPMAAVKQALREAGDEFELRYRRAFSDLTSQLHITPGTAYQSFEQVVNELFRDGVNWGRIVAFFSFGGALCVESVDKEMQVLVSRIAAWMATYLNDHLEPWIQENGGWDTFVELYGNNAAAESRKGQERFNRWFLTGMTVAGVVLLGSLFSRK

[4] = molecular target: T2, Induced myeloid leukemia cell differentiation protein Mcl-1; test: Displacement of Flu-BID/FAM-BID from His-tagged MCL1 (171 to 327) (unknown origin) expressed in Escherichia coli BL21(DE3) after 3 hrs by fluorescence polarization assay
[5] = molecular target: T2, Induced myeloid leukemia cell differentiation protein Mcl-1; test: Inhibition of MCL1 (unknown origin) overexpressed in E-mu-myc transgenic mouse lymphoma cells assessed as induction of cell death at 0.1 to 10 uM after 15 to 18 hrs by flow cytometric analysis; format: cell-based
How it was run: (§2)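 Eμ-myc transgenic mouse lymphoma cells retrovirally transduced to overexpress Mcl-1 or Bcl-2, seeded at 0.5 × 10^6 cells/well. Cells were treated at varying concentrations for 15–18 h and stained with violet LIVE/DEAD fixable dead-cell dye. Percent stained (dead) cells was measured by flow cytometry. Means ± SEM from 3–7 independent experiments.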

[6] = molecular target: T1, Apoptosis regulator Bcl-2; details: lymphoma, 0.1 to 10 uM
Homo sapiens = species on record: Homo sapiens; test: Selectivity ratio of Ki for His-tagged BCL2 (1 to 202) (unknown origin) to Ki for His-tagged MCL1 (171 to 327) (unknown origin)
How it was run: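 Buffer 100 mM potassium phosphate pH 7.5 with bovine gamma globulin, azide and 0.01% Triton X-100; 3 h at room temperature. IC50 fitted, then converted to Ki.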

[7] = molecular target: T2, Induced myeloid leukemia cell differentiation protein Mcl-1; test: Inhibition of FITC-labeled MCL1 (unknown origin) after 5 mins by fluorescence polarization assay
[8] = molecular target: T1, Apoptosis regulator Bcl-2; test: Inhibition of BCL2 (unknown origin) overexpressed in E-mu-myc transgenic mouse lymphoma cells assessed as induction of cell death after 15 to 18 hrs by flow cytometric analysis; format: cell-based; how it was run: as §2
HL-60 [9] = test: Induction of apoptosis in human HL60 cells assessed as caspase-3 activation at 2.5 uM […] by DEVD-AFC-based fluorometric assay; format: functional, cell-based
[10] = molecular target: Induced myeloid leukemia cell differentiation protein Mcl-1 homolog (Mus musculus) (UniProt P97287); test: Inhibition of MCL1 in BAX/BAK double knock out MEF assessed as induction of cell death at 16 uM after 15 hrs by propidium iodide staining-based flow cytometric analysis relative to control
Chain of Induced myeloid leukemia cell differentiation protein Mcl-1 homolog (Mus musculus) (P97287 whole entry): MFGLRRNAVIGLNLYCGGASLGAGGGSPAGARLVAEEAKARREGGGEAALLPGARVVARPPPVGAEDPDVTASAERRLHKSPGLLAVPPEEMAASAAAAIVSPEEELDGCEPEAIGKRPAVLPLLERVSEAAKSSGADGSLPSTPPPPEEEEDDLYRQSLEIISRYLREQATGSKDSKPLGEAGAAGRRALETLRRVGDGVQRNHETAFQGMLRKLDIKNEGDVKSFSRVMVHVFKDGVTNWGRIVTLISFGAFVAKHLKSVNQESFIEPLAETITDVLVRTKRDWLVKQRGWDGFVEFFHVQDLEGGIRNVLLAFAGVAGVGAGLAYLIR
How it was run: (§3)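 Wild-type and Bax/Bak double-knockout MEFs were grown in DMEM with 10% FBS, seeded at 0.5 × 10^6 cells/well and allowed to adhere. Cells were exposed to increasing concentrations for 15 h, harvested, washed in PBS and stained with 0.025 mg/mL propidium iodide. PI-positive percentage was measured by flow cytometry. Mean ± SEM, with unpaired t test.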

HL-60 [11] = test: Induction of apoptosis in human HL60 cells after 20 hrs by annexin V-FITC and propidium iodide staining-based flow cytometric analysis; format: functional, cell-based
How it was run: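 HL-60 cells at 0.5 × 10^6 cells/well were exposed to compounds at several concentrations for 20 h, then washed in PBS and stained with annexin-V FITC plus PI. Flow cytometry was run within 1 h. Annexin+/PI− counts as early apoptosis and double positive as late. Some runs included a 1 h pretreatment with 100 μM Z-VAD-FMK.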

[12] = molecular target: Induced myeloid leukemia cell differentiation protein Mcl-1 homolog (Mus musculus) (UniProt P97287); test: Inhibition of MCL1 in wild-type MEF assessed as induction of BAX/BAK-dependent cell death at 16 uM after 15 hrs by propidium iodide staining-based flow cytometric analysis relative to control
How it was run: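 Wild-type and Bax/Bak double-knockout MEFs grown in DMEM with 10% FBS, seeded at 0.5 × 10^6 cells/well and left to adhere. Exposed 15 h to compound, harvested, PBS-washed, stained with 0.025 mg/mL propidium iodide. PI-positive percentage by flow cytometry; significance by unpaired t test.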

[13] = molecular target: Induced myeloid leukemia cell differentiation protein Mcl-1 homolog (Mus musculus) (UniProt P97287); test: Inhibition of MCL1 in wild-type MEF assessed as induction of BAX/BAK-dependent cell death after 15 hrs by propidium iodide staining-based flow cytometric analysis; how it was run: as §3
HL-60 [14] = test: Induction of apoptosis in human HL60 cells assessed as caspase-3 activation after 20 hrs by DEVD-AFC-based fluorometric assay; format: functional, cell-based
How it was run: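 HL-60 cells were seeded at 0.5 × 10^6 cells/well and exposed to graded compound concentrations for 20 h. Caspase-3 activity was measured by fluorometric kit assay with DEVD-AFC substrate. Results are expressed as fold change over DMSO-treated cells.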

Structure (SMILES) | IC50 [2] [µM] | Ki [4] [µM] | other results
O=C(O)CSc1cc(NS(=O)(=O)c2cccc(-c3ccccc3)c2)c2ccccc2c1O | 2.31 | – | Ki [1]: 7.85 µM; Activity (MV4-11): Dose-dependent effect; Activity (K562): Dose-dependent effect; Activity (HL-60 [3]): Dose-dependent effect; Ki (Bcl-2-like protein 1): 15.1 µM
CS(=O)(=O)Nc1cc(SCC(=O)O)c(O)c2ccccc12 | > 100 | 74.9 | –
O=C(O)CSc1cc(NS(=O)(=O)c2ccc(Oc3ccc(F)cc3)cc2)c2ccccc2c1O | 0.9 | 0.29 | –
O=C(O)CSc1cc(CNS(=O)(=O)c2ccccc2)c2ccccc2c1O | 30.2 | 64.8 | –
NC(=O)CSc1cc(NS(=O)(=O)c2ccc(Br)cc2)c2ccccc2c1O | 3.87 | – | –
O=C(O)CSc1cc(NS(=O)(=O)c2ccc(-c3ccc(F)cc3F)cc2)c2ccccc2c1O | 0.92 | 0.24 | –
O=C(O)CSc1cc(NS(=O)(=O)c2ccccc2-c2ccccc2)c2ccccc2c1O | 9.9 | – | Ki [1]: 23.8 µM; Ki (Bcl-2-like protein 1): 48.2 µM
CC1(C)CCC(c2ccc(Cl)cc2)=C(CN2CCN(c3ccc(C(=O)NS(=O)(=O)c4ccc(N[C@H](CCN5CCOCC5)CSc5ccccc5)c(S(=O)(=O)C(F)(F)F)c4)cc3)CC2)C1 | – | – | inhibition [5]: inactive; inhibition [6]: Active
CCCCSc1cc(NS(=O)(=O)c2ccc(Br)cc2)c2ccccc2c1O | – | > 27 | –
COc1c(SCC(=O)O)cc(NS(=O)(=O)c2cccc(-c3ccccc3)c2)c2ccccc12 | 58.4 | 24.2 | –
O=C(O)CSc1cc(NS(=O)(=O)c2ccccc2)c2ccccc2c1O | 12.6 | – | –
O=C(O)CSc1cc(NS(=O)(=O)c2ccc(-c3ccccc3)cc2)c2ccccc2c1O | 2.03 | – | Ki [1]: 8.82 µM; Activity (MV4-11): Dose-dependent effect; Activity (K562): Dose-dependent effect; Activity (HL-60 [3]): Dose-dependent effect; Ki (Bcl-2-like protein 1): 8.05 µM
O=S(=O)(Nc1cc(CCCCO)c(O)c2ccccc12)c1ccc(Br)cc1 | 19.7 | – | –
O=C(O)CSc1cc(NC(=O)Cc2ccccc2)c2ccccc2c1O | 63.8 | 59.4 | –
COc1c(I)cc(C=O)c2ccccc12 | – | – | Ki (Bcl-2-like protein 1): > 15 µM; Ratio Ki (Homo sapiens): 16
O=C(O)CCSc1cc(NS(=O)(=O)c2cccc3ccccc23)c2ccccc2c1O | 64.9 | > 27 | –
O=C(O)CSc1cc(NS(=O)(=O)Cc2ccc(Cl)cc2)c2ccccc2c1O | 9.59 | – | –
O=S(=O)(Nc1ccc(O)c2ccccc12)c1ccccc1 | – | > 27 | –
O=C(O)CSc1cc(NS(=O)(=O)c2ccc(Br)cc2)ccc1O | > 100 | 283 | –
O=S(=O)(Nc1cc(CCCO)c(O)c2ccccc12)c1ccc(Br)cc1 | 11 | 3.79 | –
Cc1cs/c(=N\C2CCCCC2)n1/N=C/c1ccc(O)c(O)c1O | – | – | IC50 (Bcl-2-like protein 1): > 50 µM; IC50 [7]: 4.72 µM
COc1c(SCC(=O)O)cc(NS(=O)(=O)c2ccc(-c3ccccc3)cc2)c2ccccc12 | > 100 | 20 | –

Structure (SMILES) | IC50 [2] [µM] | Ki [4] [µM] | other results
COC(=O)CSc1cc(NS(=O)(=O)c2ccc(Br)cc2)c2ccccc2c1OC | > 100 | > 27 | inhibition [8]: inactive; Activity (MV4-11): Dose-dependent effect; IC50 (MV4-11; MV4-11, 72 h): > 50 µM; Activity (K562): Dose-dependent effect; IC50 (K562; K562, 72 h): > 50 µM; Activity (HL-60 [3]): Dose-dependent effect; IC50 (HL-60 [3]; HL-60, 72 h): > 50 µM
CC(C)c1ccc(S(=O)(=O)Nc2cc(SCC(=O)O)c(O)c3ccccc23)cc1 | 4 | – | –
COc1c(CCCCO)cc(NS(=O)(=O)c2ccc(Br)cc2)c2ccccc12 | > 100 | > 27 | –
O=C(O)CSc1cc(NS(=O)(=O)N2CCN(c3ccccc3)CC2)c2ccccc2c1O | 16.2 | 2.22 | –
COc1c(SCC(N)=O)cc(NS(=O)(=O)c2ccc(Br)cc2)c2ccccc12 | > 100 | > 27 | –
O=C(O)CSc1cc(NS(=O)(=O)c2ccc(Br)cc2)c2ccccc2c1O | 2.4 | – | Ki [1]: 23.8 µM; Activity (MV4-11): Dose-dependent effect; Activity (K562): Dose-dependent effect; Activity (HL-60 [3]): Dose-dependent effect; Ki (Bcl-2-like protein 1): 33 µM
O=C(O)CSc1cc(NS(=O)(=O)c2cccc(Br)c2)c2ccccc2c1O | 9.68 | – | –
COC(=O)CSc1cc(NS(=O)(=O)c2ccc(Br)cc2)c2ccccc2c1O | 14.9 | – | Activity (MV4-11): Dose-dependent effect; Activity (K562): Dose-dependent effect; Activity (HL-60 [3]): Dose-dependent effect
COc1ccc(S(=O)(=O)Nc2cc(SCC(=O)O)c(O)c3ccccc23)cc1 | 7.17 | 9.31 | –
O=C(O)CSc1cc(NC(=O)c2ccc(Br)cc2)c2ccccc2c1O | 45.1 | – | –
O=C(O)CSc1cc(NS(=O)(=O)c2ccc(-c3ccc(Cl)cc3)cc2)c2ccccc2c1O | 0.88 | – | inhibition [8]: inactive; Ki [1]: 6.11 µM; Activity (MV4-11): Dose-dependent effect; Activity (K562): Dose-dependent effect; Activity (HL-60 [3]): Dose-dependent effect
CC(C)(C)c1ccc(S(=O)(=O)Nc2cc(SCC(=O)O)c(O)c3ccccc23)cc1 | 8.73 | – | –
O=S(=O)(Nc1cc(SCc2nnn[nH]2)c(O)c2ccccc12)c1ccc(Br)cc1 | 1.5 | 1.01 | Activity (MV4-11): Dose-dependent effect; Activity (K562): Dose-dependent effect; Activity (HL-60 [3]): Dose-dependent effect
CCc1ccc(S(=O)(=O)Nc2cc(SCC(=O)O)c(O)c3ccccc23)cc1 | 8.68 | – | –
O=C(O)CCSc1cc(NS(=O)(=O)c2ccc3ccccc3c2)c2ccccc2c1O | 5.03 | – | –
O=C(O)CSc1cc(NS(=O)(=O)c2cc3ccccc3s2)c2ccccc2c1O | 7.5 | – | –
O=C(O)CSc1cc(NS(=O)(=O)c2ccc(F)cc2)c2ccccc2c1O | 5.01 | – | –
O=C(O)CSc1cc(NS(=O)(=O)c2ccc(Cl)cc2)c2ccccc2c1O | 2.7 | – | –
O=C(O)CSc1cc(NS(=O)(=O)c2ccc(Oc3ccccc3)cc2)c2ccccc2c1O | – | – | inhibition [8]: inactive; Ki [1]: 7.56 µM; Activity (HL-60 [9]): Active; inhibition [10]: 23%; Activity (MV4-11): Dose-dependent effect; Activity (K562): Dose-dependent effect; Activity (HL-60 [11]): Dose-dependent effect; inhibition [12]: 61%; inhibition [13]: Dose-dependent effect; Activity (HL-60 [14]): Dose-dependent effect; Activity (HL-60 [3]): Dose-dependent effect; Ki (Bcl-2-like protein 1): 10.6 µM
O=C(O)CSc1cc(NS(=O)(=O)c2ccccc2Br)c2ccccc2c1O | 6.18 | – | –
CC(=O)Oc1c(SCC(=O)O)cc(NS(=O)(=O)c2ccc(Br)cc2)c2ccccc12 | 26.8 | 34 | –
O=S(=O)(Nc1cc(SCc2nnn[nH]2)c(O)c2ccccc12)c1ccc(Oc2ccccc2)cc1 | – | 0.21 | Activity (MV4-11): Dose-dependent effect; Activity (K562): Dose-dependent effect; Activity (HL-60 [11]): Dose-dependent effect; Activity (HL-60 [3]): Dose-dependent effect
